In brackets after ≈: the same amount, converted by molar mass. Activity calls are given as the source filed them. The calls are words filed in the database; no cut-off is given here.
Legend:
PC-12 [1] = assay: Neuroprotective activity against glutamate-induced cell damage in rat PC12 cells assessed as increase in cell viability at 10 uM pretreated followed by glutamate challenge and measured after 24 hrs by MTT assay; type: functional, cell-based
A549 = assay: Cytotoxicity against human A549 cells after 48 hrs by MTT assay; type: functional, cell-based; details: A549, 48 h
Thoracic aorta [2] = assay: Vasorelaxant activity in Sprague-Dawley rat thoracic aortic ring assessed as inhibition of KCl-induced contraction; type: functional, tissue-based
Outline: (§1)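 Rat aortic rings precontracted with phenylephrine (PHE) or KCl; relaxation measured over a range of concentrations and EC50 derived. Positive controls were phentolamine mesylate and methoxyverapamil.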

MCF7 = assay: Cytotoxicity against human MCF7 cells after 48 hrs by MTT assay; type: functional, cell-based; details: MCF7, 48 h
Escherichia coli = assay: Antibacterial activity against Escherichia coli ATCC 25922 after 24 hrs by double dilution method; type: functional, organism-based
PC-12 [3] = assay: Neuroprotective activity against glutamate-induced cell damage in rat PC12 cells assessed as cell viability at 50 uM pretreated followed by glutamate challenge and measured after 24 hrs by MTT assay (reference value: 49.14 +/- 3.15%); type: functional; details: read-out: Activity
Staphylococcus aureus [4] = assay: Antibacterial activity against methicillin-resistant Staphylococcus aureus ATCC 43300 after 24 hrs by double dilution method; type: functional, organism-based
[5] = Cytotoxicity against human […] cells after 48 hrs by MTT assay; type: functional, cell-based
Staphylococcus aureus [6] = assay: Antibacterial activity against Staphylococcus aureus ATCC 25923 after 24 hrs by double dilution method; type: functional, organism-based
SGC-7901 = assay: Cytotoxicity against human SGC7901 cells after 48 hrs by MTT assay; type: functional, cell-based; details: SGC-7901, 48 h
Thoracic aorta [7] = assay: Vasorelaxant activity in Sprague-Dawley rat thoracic aortic ring assessed as inhibition of KCl-induced contraction at 50 uM; type: functional, tissue-based
Outline: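 Rat aortic rings contracted with KCl; relaxation measured with test agent at a single concentration of 50 μM. Methoxyverapamil and phentolamine mesylate were the positive controls.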

Thoracic aorta [8] = assay: Vasorelaxant activity in Sprague-Dawley rat thoracic aortic ring assessed as inhibition of phenylephrine-induced contraction; type: functional, tissue-based; outline: as §1
Candida albicans = assay: Antifungal activity against Candida albicans CMCC 98001 after 24 hrs by double dilution method; type: functional; details: CMCC 98001, 24 h

| SMILES | Activity (PC-12 [1]) | IC50 (A549) [µM] | inhibition (Thoracic aorta [2]) | IC50 (MCF7) [µM] | Activity (Escherichia coli) | viability at 50 µM (PC-12 [3]) [%] | Activity (Staphylococcus aureus [4]) | IC50 [5] [µM] | Activity (Staphylococcus aureus [6]) | IC50 (SGC-7901) [µM] | inhibition (Thoracic aorta [7]) | EC50 (Thoracic aorta [8]) [µM] | inhibition (Thoracic aorta [8]) | MIC (Candida albicans) [µM] | EC50 (Thoracic aorta [2]) [µM] |
| --- | --- | --- | --- | --- | --- | --- | --- | --- | --- | --- | --- | --- | --- | --- | --- |
| COCCOC(=O)C1=C(C)NC(C)=C(C(=O)OC(C)C)C1c1cccc([N+](=O)[O-])c1 (centres undefined) | Active | – | – | – | – | – | – | – | – | – | – | – | – | – | – |
| C=C(C)[C@@H]1CC[C@H](C)[C@H](CCC(C)=O)C(=O)C1 | – | > 50 | Active | > 50 | inactive | 78.7 | inactive | > 50 | inactive | > 50 | – | – | – | – | – |
| C=C(C)[C@@H]1C[C@@H](O)C(=C)C2=CC[C@H](C)[C@@H]2C1 | – | > 50 | – | > 50 | inactive | – | inactive | > 50 | inactive | > 50 | inactive | – | – | – | – |
| C=C(C)[C@@H]1CC[C@H](C)[C@@H](CCC(C)=O)C(=O)C1 | – | > 50 | – | > 50 | inactive | 75.7 | inactive | > 50 | inactive | > 50 | inactive | – | – | – | – |
| C=C(C)[C@@H]1CCC(C)=C2C(=O)C=C(C)[C@@H]2C1 | – | > 50 | – | > 50 | inactive | – | inactive | > 50 | inactive | > 50 | inactive | – | – | – | – |
| C=C(C)[C@@H]1CC[C@](C)(O)[C@@H]2CC[C@H](C)[C@]2(O)C1 | – | > 50 | – | > 50 | inactive | 66.1 | inactive | > 50 | inactive | > 50 | inactive | – | – | – | – |
| C=C(C)[C@@H]1CC[C@@](C)(O)C2=C[C@@H](O)[C@H](C)[C@@H]2C1 | – | > 50 | – | > 50 | inactive | – | inactive | > 50 | inactive | > 50 | inactive | – | – | – | – |
| C=C(C)[C@@H]1CCC(=C)[C@]2(O)[C@@H](O)C[C@H](C)[C@@H]2C1 | – | > 50 | Dose-dependent effect | > 50 | inactive | – | inactive | > 50 | inactive | > 50 | – | 5.4 | Dose-dependent effect | 500 (≈ 118 µg/mL) | – |
| C=C(C)[C@@H]1CC[C@H](C)[C@@]23O[C@]2(C1)[C@@H](C)C[C@H]3O | – | > 50 | Dose-dependent effect | > 50 | inactive | – | inactive | > 50 | inactive | > 50 | – | 1.6 | Dose-dependent effect | 300 (≈ 70.9 µg/mL) | 24.2 |
| C=C(C)[C@@H]1CC[C@H](C)[C@]23CC[C@](C)(O)[C@@]2(C1)O3 | – | > 50 | – | > 50 | inactive | 65.5 | inactive | > 50 | inactive | > 50 | inactive | – | – | – | – |
